The values below come from ChEMBL document CHEMBL4425094, “Novel Benzo[a]quinolizidine Analogs Induce Cancer Cell Death through Paraptosis and Apoptosis” (J Med Chem, 2016).

One assay deals with K562. As to the kind of experiment: Cytotoxicity against human K562 cells assessed as cell growth inhibition after 24 hrs by MTT assay. The settings on record: K562, 24 h. Type of assay: functional, cell-based. In outline:
(§1)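 Cells seeded 24 h in RPMI 1640 + 10% FBS. RWPE-1 was kept in K-SFM with bovine pituitary extract and EGF. Cells then exposed to compounds for 24 h at 37 °C, 5% CO2, with DMSO vehicle and docetaxel as positive control. MTT added for 4 h, absorbance read at 570 nm. Triplicate runs, IC50 reported as mean of three experiments.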

The subject of a further assay is MCF7. Kind of assay: Cytotoxicity against human MCF7 cells assessed as cell growth inhibition after 24 hrs by MTT assay. Type of assay: functional, cell-based. The following applies: MCF7, 24 h. In outline:
as §1

The subject of another assay is PC-3. As to the kind of experiment: Cytotoxicity against human PC3 cells assessed as cell growth inhibition after 24 hrs by MTT assay. It is filed as functional, cell-based. The following applies: PC-3, 24 h. In outline: as §1
Background: Tetrazolium dyes change colour on reduction, which living cells bring about.

The test system of a further assay is MDA-MB-231. Kind of assay: Cytotoxicity against human MDA-MB-231 cells assessed as cell growth inhibition after 24 hrs by MTT assay. Type of assay: functional, cell-based. The following applies: MDA-MB-231, 24 h. In a few lines:
as §1

For the next assay, the system named is RWPE-1. As to the kind of experiment: Cytotoxicity against human RWPE1 cells assessed as cell growth inhibition after 24 hrs by MTT assay. The settings on record: RWPE-1, 24 h. It is filed as cell-based. In a few lines:
as §1

Another assay deals with DU-145. Kind of assay: Cytotoxicity against human DU145 cells assessed as cell growth inhibition after 24 hrs by MTT assay. It is filed as functional, cell-based. The following applies: DU-145, 24 h. In a few lines: as §1
For a further assay, the system named is HeLa. Kind of assay: Cytotoxicity against human HeLa cells assessed as cell growth inhibition after 24 hrs by MTT assay. Type of assay: functional, cell-based. In a few lines: as §1

A value given as a limit tells only on which side of the number the result lay.

Turning to `COc1ccc([C@@H]2C[C@@H](O)C[C@H]3c4cc(OCc5ccccc5)c(OCc5ccccc5)cc4CCN23)cc1OC`, the IC50 – broadly, the midpoint of a concentration-inhibition curve – in the assay on K562 was determined as 5.42 µM; in the assay on MCF7 it was 2 µM; with PC-3, 1.51 µM; in the assay with MDA-MB-231, 1.15 µM; in the assay on RWPE-1, 2.08 µM; in the assay with DU-145, 1.59 µM. Also, the IC50 with HeLa was 3.46 µM.
With `C[C@@H]1C[C@@](C)(O)C[C@H]2c3cc(OCc4cc(F)cc(F)c4)c(OCc4cc(F)cc(F)c4)cc3CCN12`, the concentration for half-maximal inhibition (IC50) in the assay on K562 is 1.13 µM; in the assay with MCF7, 1.98 µM; in the assay on PC-3, 1.29 µM; in the assay on MDA-MB-231, 2.81 µM; in the assay on RWPE-1, 4.45 µM; with DU-145, 1.33 µM. For the same compound, the IC50 in the assay with HeLa came out at 1.29 µM.
On to `CCC[C@@H]1CC(=O)C[C@H]2c3cc(OCc4ccccc4)c(OCc4ccccc4)cc3CCN12` (relative stereo), for which the IC50 with K562, in the assay on MCF7, in the assay with PC-3, in the assay with MDA-MB-231, with RWPE-1 and in the assay on DU-145 was more than 20 µM in each case. Moreover, the IC50 in the assay with HeLa is more than 20 µM.
`O=C1C[C@@H](c2ccccc2)N2CCc3cc(OCc4ccccc4)ccc3[C@@H]2C1` (relative stereo): the IC50 in the assay on K562, with MCF7, with PC-3, in the assay on MDA-MB-231, in the assay with RWPE-1 and in the assay on DU-145 was more than 20 µM in each case. In the assay with HeLa, the IC50 was more than 20 µM.
Regarding `O[C@H]1C[C@@H](c2ccccc2)N2CCc3ccccc3[C@@H]2C1`, the IC50 in the assay with K562, with MCF7, in the assay on PC-3, in the assay on MDA-MB-231, with RWPE-1 and in the assay on DU-145 was more than 20 µM each time. Also, the IC50 with HeLa was more than 20 µM.
As to `CC[C@@H]1CC(=O)C/C=C(/C)[C@H]2c3cc(OCc4ccccc4)c(OCc4ccccc4)cc3CCN12` (relative stereo), the IC50 with K562, with MCF7, in the assay on PC-3, in the assay with MDA-MB-231, in the assay on RWPE-1 and in the assay on DU-145 was more than 20 µM throughout. Further, the IC50 in the assay with HeLa was more than 20 µM.
Turning to `C[C@@H]1CC(=O)C[C@H]2c3cc4c(cc3CCN12)OCO4` (relative stereo), the IC50 in the assay on K562, in the assay with MCF7, in the assay on PC-3, in the assay with MDA-MB-231, in the assay on RWPE-1 and with DU-145 was more than 20 µM each time. Moreover, the IC50 in the assay with HeLa is more than 20 µM.
As for `COc1cc([C@@H]2C[C@@H](O)C[C@H]3c4cc(OCc5ccccc5)c(OCc5ccccc5)cc4CCN23)cc(OC)c1OC`, the IC50 in the assay on K562, in the assay with MCF7, with PC-3, in the assay with MDA-MB-231, in the assay on RWPE-1 and in the assay with DU-145 was more than 20 µM each time. Further, the IC50 in the assay on HeLa is more than 20 µM.
Take `COc1ccc([C@@H]2C[C@H](O)C[C@H]3c4cc(OCc5ccccc5)c(OCc5ccccc5)cc4CCN23)cc1`: the concentration for half-maximal inhibition (IC50) in the assay on K562, in the assay on MCF7, in the assay on PC-3, in the assay with MDA-MB-231, with RWPE-1 and in the assay with DU-145 was more than 20 µM in each case. For the same compound, the IC50 in the assay on HeLa was more than 20 µM.
In the case of `COc1ccc([C@@H]2CC(=O)C[C@H]3c4cc(OCc5cc(F)cc(F)c5)c(OCc5cc(F)cc(F)c5)cc4CCN23)cc1OC` (relative stereo), the IC50 with K562, in the assay with MCF7, in the assay on PC-3, in the assay on MDA-MB-231, with RWPE-1 and in the assay with DU-145 was more than 20 µM each time. In addition, the IC50 with HeLa was more than 20 µM.
Turning to `Oc1cc2c(cc1O)[C@@H]1C[C@@H](O)C[C@@H](c3ccccc3)N1CC2`, the IC50 in the assay with K562, in the assay with MCF7, in the assay with PC-3, in the assay with MDA-MB-231, with RWPE-1 and with DU-145 was more than 20 µM throughout. Further, the 50% inhibitory concentration (IC50) in the assay on HeLa was more than 20 µM.
Turning to `O[C@H]1C[C@@H](c2ccc(-c3ccccc3)cc2)N2CCc3cc(OCc4ccccc4)c(OCc4ccccc4)cc3[C@@H]2C1`, the IC50 in the assay on K562, in the assay on MCF7, with PC-3, in the assay with MDA-MB-231, in the assay with RWPE-1 and in the assay with DU-145 was more than 20 µM throughout. In the assay with HeLa, the IC50 was more than 20 µM.
As for `O[C@@]1(c2ccccc2)C[C@@H](c2ccccc2)N2CCc3cc(OCc4ccccc4)c(OCc4ccccc4)cc3[C@@H]2C1`, the IC50 in the assay with K562, with MCF7, with PC-3, with MDA-MB-231, with RWPE-1 and in the assay on DU-145 was more than 20 µM in each case. Moreover, the IC50 in the assay with HeLa is more than 20 µM.
Turning to `O[C@H]1C[C@@H](c2ccccc2)N2CCc3cc(OCc4ccccc4)ccc3[C@@H]2C1`, the IC50 with K562, in the assay on MCF7, in the assay on PC-3, in the assay with MDA-MB-231, with RWPE-1 and in the assay with DU-145 was more than 20 µM in each case. In addition, in the assay with HeLa, the concentration for half-maximal inhibition (IC50) is more than 20 µM.
`O[C@@H]1C[C@@H](c2ccccc2)N2CCc3ccccc3[C@@H]2C1`: the IC50 in the assay with K562, in the assay with MCF7, with PC-3, in the assay on MDA-MB-231, with RWPE-1 and in the assay on DU-145 was more than 20 µM each time. In the assay with HeLa, the IC50 is more than 20 µM.
With `O[C@@H]1C[C@@H](c2ccccc2)N2CCc3cc4c(cc3[C@@H]2C1)OCO4`, the IC50 in the assay with K562, in the assay with MCF7, in the assay with PC-3, with MDA-MB-231, with RWPE-1 and with DU-145 was more than 20 µM throughout. In addition, the IC50 with HeLa was more than 20 µM.
Consider `C[C@@H]1C[C@@](C)(O)C[C@H]2c3cc(OCc4ccc(C(C)(C)C)cc4)c(OCc4ccc(C(C)(C)C)cc4)cc3CCN12`, for which the IC50 came to 1.35 µM in the assay with K562; 2.61 µM with MCF7; 1.11 µM in the assay with PC-3; 0.98 µM with MDA-MB-231; 4.03 µM with RWPE-1; 1.46 µM with DU-145. In the assay on HeLa, the IC50 amounted to 0.91 µM.
On to `O[C@@H]1C[C@@H](c2ccccc2)N2CCc3cc(OCc4ccccc4)c(OCc4ccccc4)cc3[C@@H]2C1`, for which the IC50 is 6.96 µM in the assay on K562; 20.1 µM in the assay on MCF7; 8.37 µM with PC-3; 11.8 µM in the assay with MDA-MB-231; 40 to 86.8 µM with RWPE-1; 12 µM in the assay with DU-145. Further, the IC50 with HeLa came out at 11.2 µM.
Regarding `O[C@]1(c2ccccc2)C[C@@H](c2ccccc2)N2CCc3cc(OCc4ccccc4)c(OCc4ccccc4)cc3[C@@H]2C1`, the half-maximal inhibitory concentration (IC50) in the assay with K562, with MCF7, in the assay with PC-3, in the assay on MDA-MB-231, with RWPE-1 and with DU-145 was more than 20 µM in each case. In the assay on HeLa, the IC50 was more than 20 µM.
With `O[C@H]1C[C@@H](c2ccccc2)N2CCc3ccc(OCc4ccccc4)cc3[C@@H]2C1`, the IC50 with K562, with MCF7, in the assay with PC-3, with MDA-MB-231, in the assay with RWPE-1 and with DU-145 was more than 20 µM each time. In the assay with HeLa, the IC50 was more than 20 µM.
In the case of `O=C1C[C@@H](c2ccccc2)N2CCc3ccc(OCc4ccccc4)cc3[C@@H]2C1` (relative stereo), the IC50 in the assay with K562, with MCF7, in the assay on PC-3, with MDA-MB-231, with RWPE-1 and with DU-145 was more than 20 µM in each case. For the same compound, the IC50 with HeLa was more than 20 µM.
For the compound `CCCCCCOc1cc2c(cc1OCCCCCC)[C@@H]1C[C@H](O)C[C@@H](C)N1CC2`, the IC50 in the assay on K562, in the assay on MCF7, with PC-3, in the assay with MDA-MB-231, in the assay with RWPE-1 and in the assay with DU-145 was more than 20 µM in each case. Further, the IC50 in the assay with HeLa was more than 20 µM.
On to `CC[C@@H]1C[C@@H](O)C[C@H]2c3cc(OCc4ccccc4)c(OCc4ccccc4)cc3CCN12`, for which the IC50 with K562 stood at 1.41 µM; with MCF7 it was 2.79 µM; in the assay with PC-3, 2.15 µM; in the assay on MDA-MB-231, 2.88 µM; in the assay on RWPE-1 it was 2.2 µM; in the assay on DU-145 it was 1.68 µM. Moreover, the IC50 with HeLa was 2.43 µM.
Regarding `CCCCCC[C@@H]1CC(=O)C[C@H]2c3cc(OCc4ccccc4)c(OCc4ccccc4)cc3CCN12` (relative stereo), the IC50 with K562, in the assay with MCF7, in the assay with PC-3, with MDA-MB-231, in the assay on RWPE-1 and in the assay on DU-145 was more than 20 µM in each case. Further, the IC50 in the assay with HeLa was more than 20 µM.
For the compound `C[C@@H]1C[C@@H](O)C[C@H]2c3cc(OCc4cc(F)cc(F)c4)c(OCc4cc(F)cc(F)c4)cc3CCN12`, the IC50 is 1.89 µM in the assay on K562; 1.71 µM in the assay with MCF7; 1.35 µM in the assay with PC-3; 2.11 µM with MDA-MB-231; 4.42 µM with RWPE-1; 1.88 µM in the assay on DU-145. Moreover, the IC50 in the assay on HeLa came to 1.96 µM.
